Rows were chosen to be rich in hits. Some 3.4% of all compounds tested hit in one or more screens of this group.
A3G deaminase: APOBEC3G DNA deaminase inhibitors, primary screen, biochemical, fluorescence, single-stranded DNA substrate, uHTS; DNA dC->dU-editing enzyme APOBEC-3G (Homo sapiens), Q9HC16; recombinant A3G, ssDNA deamination FAM/TAMRA fluorescence; inhibition, % at 20 µM; hit rate 0.28% among 330,000;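 active = inhibition of at least 40% at 20 µM, with no more than 30% in the related APOBEC3A deaminase screen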
A3A deaminase: APOBEC3A ssDNA deaminase inhibitors, primary screen, selectivity assay for APOBEC3G inhibitor project, biochemical, FAM/TAMRA oligo cleavage fluorescence. DNA dC->dU-editing enzyme APOBEC-3A (Homo sapiens), P31941. recombinant A3A, FAM/TAMRA ssDNA deamination fluorescence. inhibition, % at 20 µM. hit rate 0.41% among 330,000. AID 493011, 2011;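 active = at least 40% inhibition at 20 µM here, with at most 30% in a related deaminase screen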
Target sequence (P31941 whole entry, looked up): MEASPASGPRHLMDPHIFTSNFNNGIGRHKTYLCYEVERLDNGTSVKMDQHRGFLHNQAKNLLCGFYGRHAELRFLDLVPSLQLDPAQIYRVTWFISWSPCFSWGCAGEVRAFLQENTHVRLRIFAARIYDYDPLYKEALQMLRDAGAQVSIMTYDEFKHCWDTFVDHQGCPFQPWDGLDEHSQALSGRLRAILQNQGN
UCH37 inh: inhibitors of human UCH37 deubiquitinase, primary screen, biochemical, Ub-AMC cleavage, fluorescence; Ubiquitin carboxyl-terminal hydrolase isozyme L5 (Homo sapiens), Q9Y5K5; purified proteasome/UCH37; inhibition, % (concentration not given with the values); hit rate 0.33% among 330,000;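 active = mean inhibition over replicate wells above about 20%, limit read from the data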
Target sequence (Q9Y5K5 whole entry, looked up): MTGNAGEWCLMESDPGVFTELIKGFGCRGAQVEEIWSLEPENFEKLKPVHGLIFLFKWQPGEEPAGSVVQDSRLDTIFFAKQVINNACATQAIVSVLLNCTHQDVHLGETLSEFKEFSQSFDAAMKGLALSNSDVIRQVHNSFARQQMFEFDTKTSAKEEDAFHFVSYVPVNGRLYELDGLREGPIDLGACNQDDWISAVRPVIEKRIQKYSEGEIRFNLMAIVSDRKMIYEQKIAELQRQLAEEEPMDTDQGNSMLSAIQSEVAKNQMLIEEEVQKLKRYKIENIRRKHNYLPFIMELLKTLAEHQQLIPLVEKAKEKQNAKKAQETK
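system = Proteasome-associated human UCH37 deubiquitinase | amount = 0.15 nM proteasome as dispensed | medium = pH 7.4 Tris-HCl (50 mM) with ovalbumin, ATP-MgCl2, DTT | incubation = 30 min preincubation with enzyme, 25 min cleavage at room temperature | detection = AMC fluorescence 355/460 nm | read-out basis = percent inhibition | controls = no-proteasome and no-compound wells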
Arr AP2 block: inhibitors of beta-arrestin/AP2 binding, primary screen, biochemical, GPCR trafficking, flow cytometry. AID 504490, 2011. inhibition, % at 10 µM. beta-arrestin 1 C-terminal peptide binding to AP2 beta2-adaptin appendage (human). hit rate 0.31% among 340,000. FITC-arrestin peptide / GST-AP2 beads; AP2 beta2 appendage carries R879A mutation;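 active = inhibition above a set limit, near 3 SD of compounds lacking own fluorescence, cut at about 54% in these data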
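Assay system: GST-AP2 R879A bound to glutathione beads, E. coli-expressed; Medium: PBS with 0.05% Tween 20 and 0.1% BSA; Also added: fluorescein-tagged arrestin peptide at 50 nM final; Timing: 12 min plus 1 h, RT; Measured by: flow cytometry, FL1 (488/535 nm); Evaluation: percent drop in bead-associated FITC signal.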
AHR activator: AHR activators, primary screen, cell-based, luminescence, luciferase reporter, human; Aryl hydrocarbon receptor (Homo sapiens), P35869; AHR-responsive luciferase reporter cells; activation, % at 5 µM; hit rate 2.5% among 320,000; in the data active = activation above about 47%
PolyA inhibitor: polyadenylation inhibitors in yeast reporter cells, primary screen, luminescence, S. cerevisiae; AID 1875, 2009; hit rate 0.02% among 300,000; activity score, % at 12 µM; S. cerevisiae SKY197-pL101 polyadenylation reporter, beta-gal luminescence; efflux-impaired pdr1/pdr3 knockout yeast; score 100 = 6 SD above DMSO;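 active = lowest replicate activity score at least 50, where 100 means six control SD above control mean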;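 note: yeast exposed to compound for 9 h at 30 °C; higher score means more reporter readthrough which indicates perturbed polyadenylation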
A3A conf: APOBEC3A deaminase inhibitors, retest, confirmation, selectivity assay for APOBEC3G inhibitor project, biochemical, single concentration, fluorescence readout. recombinant A3A, ssDNA deaminase UDG fluorescence assay. AID 493151, 2011. shares compounds with A3A deaminase. inhibition, % at 20 µM. hit rate 63% among 1,400;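 active = inhibition reaching a set limit, 80% of the first screen's cutoff, at 20 µM in any replicate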
UDG A3A counter: E. coli UDG inhibitors, confirmation, counter-screen for APOBEC3A inhibitor project, biochemical, single concentration, fluorescence, FAM/TAMRA oligo. shares compounds with A3A deaminase. UDG counterscreen, FAM/TAMRA uracil oligo fluorescence. inhibition, % at 20 µM. 1,000 tested, under 10 active. AID 504714, 2011; call rule not given here
Each line names hits and unclear results; the compound was inactive in the other large screens (follow-up assays come after a bar, where shown).

COCCN(C(=O)COC(=O)CNC(=O)c1cccs1)c1c(N)n(Cc2ccccc2)c(=O)[nH]c1=O	A3A deaminase 52.8 | A3A conf 50.3 | UDG A3A counter inactive
O=C(CSCc1nc2ccccc2[nH]1)Nc1ccc(Oc2ccccc2)cc1	none
O=C(O)C1C2C=CC(C2)C1C(=O)N1CCN(C/C=C/c2ccccc2)CC1 (stereo unspecified)	A3A deaminase 47 (no result: UCH37 inh) | A3A conf inactive
COc1cccc(Cn2nnc(C(=O)Nc3ccc(C)cc3)c2N)c1	none
CCOC(=O)c1c(NC(=O)Cn2ccsc2=N)sc(C)c1C	A3A deaminase 56.8 | A3A conf inactive
Cc1nn(Cc2ccc(Cl)cc2)c(Cl)c1C=NNC(=O)c1cccnc1	none (no result: A3G deaminase, A3A deaminase, Arr AP2 block, AHR activator, PolyA inhibitor)
Cc1ccc(-c2csc3nc(-c4ccncc4)[nH]c(=O)c23)cc1	none
O=[N+]([O-])c1ccc(CNc2ccc(Cl)cc2)s1	none
Fc1ccccc1Sc1ccccc1CNC1=NCCN1	A3A deaminase 62.9 | A3A conf 90.9 | UDG A3A counter inactive
O=C(NN=Cc1cc(Cl)cc([N+](=O)[O-])c1O)c1ccc2c(c1)OCO2	none (no result: A3G deaminase, A3A deaminase, Arr AP2 block, AHR activator, PolyA inhibitor)
Fc1ccccc1-c1ccc(C=NNc2nc3ccccc3[nH]2)o1	none (no result: A3G deaminase, A3A deaminase, Arr AP2 block, AHR activator, PolyA inhibitor)
CCCCCCC(=O)Nc1c(O)c2ccccc2[nH]c1=O	none
Nc1c(C(=O)Nc2ccc3c(c2)OCCO3)nnn1Cc1cccc(Br)c1	none
O=C(NCCN1C(=O)C2C3C=CC(C3)C2C1=O)NCc1ccccc1 (stereo unspecified)	none
COc1ccccc1NC(=S)NC(=O)Cc1ccccc1	none
O=C(CN1C(=O)S/C(=C/c2ccccn2)C1=O)N1CCOCC1	A3A deaminase 57 | A3A conf inactive
CNC(=O)CN(C1CCCCC1)S(=O)(=O)c1ccc(OC)c(Cl)c1	A3A deaminase 44 | A3A conf inactive
O=C(Nc1ccc(S(=O)(=O)N2CCCC2)cc1)C1CC(=O)N(c2ccccc2)C1 (stereo unspecified)	A3A deaminase 72 | A3A conf inactive
C[N+]1(CCn2ccc3ccccc32)CCCCC1	A3A deaminase 63 | A3A conf 68 | UDG A3A counter inactive
Cc1cc(CC(C)C)n(-c2nc3ccccc3c(=O)n2OCC(=O)N(C)C)n1	none (no result: PolyA inhibitor)
C/C(CC(=O)Nc1ccc(Cl)c(Cl)c1)=N\NC(=O)C(=O)N1CCCCC1	A3A deaminase 61.5 (no result: UCH37 inh) | A3A conf 16.2 | UDG A3A counter inactive
C[n+]1ccc(/C=C/c2ccccc2O)c2ccccc21	A3A deaminase 64.4, AHR activator 63.4 | A3A conf 65.2 | UDG A3A counter inactive
CN(C)CCCN1C(=O)c2cc3ccccc3cc2C1=O	none
O=C(COC(=O)c1cc2c(s1)CCC2)Nc1ccc(F)cc1	A3A deaminase 45.2 | A3A conf 48.7 | UDG A3A counter inactive
CSc1cccc(NC(=O)CN(C2CCCCC2)S(C)(=O)=O)c1	A3A deaminase 64.9 | A3A conf inactive | UDG A3A counter inactive
CC12CC3(C)CC(C)(C1)CC(C(=O)NCC(=O)O)(C2)C3	A3A deaminase 49.9 | A3A conf inactive | UDG A3A counter inactive
COc1ccc(/C=C/C(=O)N(CCC(N)=O)c2ccccc2)cc1S(=O)(=O)N1CCOCC1	A3A deaminase 41 (no result: AHR activator, PolyA inhibitor) | A3A conf 27 | UDG A3A counter inactive
CSc1cccc(NC(=O)C2CC(=O)N(Cc3ccccc3)C2)c1 (stereo unspecified)	A3A deaminase 52 | A3A conf inactive
O=C(CC(=O)Nc1cccc(Cl)c1)N/N=C\c1ccccc1	none (no result: UCH37 inh)
CC(=O)Nc1ccc(NC(=O)C2CC(=O)N(Cc3ccco3)C2)cc1 (stereo unspecified)	A3A deaminase 47 (no result: AHR activator, PolyA inhibitor) | A3A conf inactive | UDG A3A counter inactive
O=C(O)c1cc2nc(-c3cccs3)cc(C(F)(F)F)n2n1	A3A deaminase 74 | A3A conf 50 | UDG A3A counter inactive
O=C(COc1ccccc1)NN=Cc1ccc2c(c1)OCO2	none (no result: A3G deaminase, A3A deaminase, Arr AP2 block, AHR activator, PolyA inhibitor)
COc1cc(C=NNc2snc(SC)c2C#N)cc(OC)c1OC	none (no result: A3G deaminase, A3A deaminase, Arr AP2 block, AHR activator, PolyA inhibitor)
CCC(=O)Nc1ccc(OC)cc1OC	none
CN(CC(=O)N1CCN(Cc2ccccc2)CC1)C(=O)Cc1ccc(Cl)c(Cl)c1	A3A deaminase 50 (no result: PolyA inhibitor) | A3A conf 34 | UDG A3A counter inactive
Cc1cccc(NC(=O)CNC(=O)CSc2ncccn2)c1C	none (no result: PolyA inhibitor)
CCOc1ccc(/C=c2\sc3nc(-c4ccco4)nn3c2=O)cc1OCC	A3A deaminase 73.8 (no result: UCH37 inh, PolyA inhibitor) | A3A conf 30.6 | UDG A3A counter inactive
Cc1ccccc1COc1ccc(-c2nnn(CC(=O)O)n2)cc1	A3A deaminase 40.2 (no result: UCH37 inh, AHR activator) | A3A conf inactive | UDG A3A counter inactive
CCCCn1c(N)c(-c2nc3ccccc3o2)c2c([N+](=O)[O-])nn(C)c(=O)c21	A3A deaminase 52.8 | A3A conf inactive
COc1ccc(C(=O)NCC(=O)OCCCOC(=O)CNC(=O)c2ccc(OC)c(OC)c2)cc1OC	A3A deaminase 41.7 | A3A conf inactive
CCSc1nnc(NC(=O)c2csc(C)c2)s1	none
COc1ccc(C(CC(=O)N2CCCCC2)c2c(OC)cc(OC)c3c(-c4ccccc4)cc(=O)oc23)cc1 (stereo unspecified)	A3A deaminase 71.6 (no result: Arr AP2 block) | A3A conf 73.5 | UDG A3A counter inactive
Cc1cc(C)n2nc(SCC#N)nc2n1	A3A deaminase 97 | A3A conf inactive
CC(=NNC(=O)c1cc2c(s1)CCC(C)C2)c1cccnc1 (stereo unspecified)	none (no result: A3G deaminase, A3A deaminase, Arr AP2 block, AHR activator, PolyA inhibitor)
CC(C)=CCCC1=CCC(C(C)=NNC(N)=O)CC1 (stereo unspecified)	none (no result: A3G deaminase, A3A deaminase, Arr AP2 block, AHR activator, PolyA inhibitor)
CC1CCC(C(C)C)C(OCC(O)C[N+]2(C)CCCCC2)C1 (stereo unspecified)	A3A deaminase 78.1 | A3A conf 73.9 | UDG A3A counter inactive

Screening results: PubChem BioAssay, several laboratories
